How the values were obtained:
[1] = biological target: T1, Neutrophil elastase (Homo sapiens) (UniProt P08246)
T1 sequence (whole entry): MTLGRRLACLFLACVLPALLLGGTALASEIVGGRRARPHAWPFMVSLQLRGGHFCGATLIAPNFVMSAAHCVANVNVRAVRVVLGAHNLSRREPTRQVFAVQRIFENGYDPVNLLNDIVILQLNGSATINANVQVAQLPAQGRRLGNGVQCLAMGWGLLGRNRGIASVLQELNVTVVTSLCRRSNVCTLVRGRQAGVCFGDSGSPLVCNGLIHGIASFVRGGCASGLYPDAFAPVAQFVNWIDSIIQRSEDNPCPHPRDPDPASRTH

[2] = test system: Cricetinae gen. sp.; experiment: Compound was evaluated in vivo for inhibition of HLE-induced hemorrhage in hamster lung at 30 microg 30 min after administration; format: functional, Cricetulus griseus
Method in brief: (§1)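 Hamster, intratracheal dosing of compound (per animal) 30 min before IT instillation of 50 μg HLE (50 units in Experimental); hemorrhage read 3 h later: lungs lavaged with saline, hemoglobin in lavage measured at 414 nm. Percent inhibition from drug-treated vs vehicle-treated hemorrhage; three animals per dose and time. Titration at 100, 30, 10, 3 μg/animal gives ED50.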

[3] = test system: Cricetinae gen. sp.; experiment: Compound was evaluated in vivo for inhibition of HLE-induced hemorrhage in hamster lung at 100 microg 30 min after administration; format: functional, Cricetulus griseus
Method in brief: as §1

[4] = test system: Cricetinae gen. sp.; experiment: Compound was evaluated in vivo for inhibition of HLE-induced hemorrhage in hamster lung at 100 microg, 90 min after administration; format: functional, Cricetulus griseus
[5] = test system: Cricetinae gen. sp.; experiment: Compound was evaluated in vivo for inhibition of HLE-induced hemorrhage in hamster lung at 100 microg, 30 min after administration; format: functional, Cricetulus griseus
Method in brief: as §1

[6] = Half-life value of the compound.; format: ADME
Method in brief: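 Chemical stability: compound dissolved at 1 mg/mL in 0.5 M MOPS, pH 8.0, held at 25 °C in capped vial; aliquots quenched in 2% aqueous TFA and analysed by reverse-phase HPLC over one to two half-lives. Peak areas fit to first-order decay F(t)=A/2^(t/t1/2) to give t1/2.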

[7] = test system: Cricetinae gen. sp.; experiment: Compound was evaluated in vivo for inhibition of HLE-induced hemorrhage in hamster lung at 10 microg 30 min after administration; format: functional, Cricetulus griseus
Method in brief: as §1

[8] = test system: Cricetinae gen. sp.; experiment: Compound was evaluated in vivo for inhibition of HLE-induced hemorrhage in hamster lung at 200 microg after 180 min of administration; format: functional, Cricetulus griseus
Method in brief: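 Hamster duration protocol: 200 μg/animal given intratracheally 60, 120, 180 or 240 min before IT HLE instillation; hemorrhage scored after 3 h as hemoglobin (414 nm) in saline lung lavage, relative to vehicle-treated animals; three animals per point. T50 taken as time at which 50% inhibition is still obtained.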

| SMILES | k obs / 1 [1] | Inhibition [2] | Inhibition [3] | Inhibition [4] | Inhibition [5] | half-life [6] | Inhibition [7] | Inhibition [8] |
| --- | --- | --- | --- | --- | --- | --- | --- | --- |
| CO[C@H]1C(=O)N2C(C(=O)OC(C)(C)C)=C(CSc3nnnn3CC(=O)O)CS(=O)(=O)[C@H]12 | 3700 M⁻¹ s⁻¹ | 77% | 89% |  |  |  |  |  |
| CO[C@H]1C(=O)N2C(C(=O)OC(C)(C)C)=C(COC(=O)N[C@@H](Cc3ccccc3)C(=O)O)CS(=O)(=O)[C@H]12 | 63900 M⁻¹ s⁻¹ |  |  | 10% | 87% |  |  |  |
| CO[C@H]1C(=O)N2C(C(=O)N(C)CC(=O)O)=C(COC(C)=O)CS(=O)(=O)[C@H]12 | 300 M⁻¹ s⁻¹ |  | 90% |  |  | 13 h | 67% | 54% |

— ChEMBL document CHEMBL1125311, “Inhibition of human leukocyte elastase. 4. Selection of a substituted cephalosporin (L-658,758) as a topical aerosol” (J Med Chem, 1992)
